Compound activity from PubChem.
SENP7 inh: SENP7 protease inhibitors, primary screen, biochemical, luminescence, uHTS; actives 1.5% (n = 330,000); inhibition, % at 5 µM; recombinant SENP7, Z-RLRGG-aminoluciferin luminescence, 40 min; AID 434973, 2010;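 active = inhibition above about 50% at the single test dose, limit read from the data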
Target sequence (Q9BQF6 706-1050 limits assumed): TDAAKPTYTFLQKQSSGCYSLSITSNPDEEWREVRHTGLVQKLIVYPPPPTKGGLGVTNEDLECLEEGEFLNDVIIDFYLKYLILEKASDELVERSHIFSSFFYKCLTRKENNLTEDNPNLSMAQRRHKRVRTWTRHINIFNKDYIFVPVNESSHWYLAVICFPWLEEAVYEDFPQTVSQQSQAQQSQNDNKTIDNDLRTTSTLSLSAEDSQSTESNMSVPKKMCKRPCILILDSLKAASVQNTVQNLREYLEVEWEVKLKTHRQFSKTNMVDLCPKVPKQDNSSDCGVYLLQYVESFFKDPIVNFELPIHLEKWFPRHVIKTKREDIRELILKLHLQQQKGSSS
SENP6 block: SENP6 protease inhibitors, primary screen, biochemical, luminescence, uHTS. inhibition, % at 10 µM. AID 2599, 2010. Recombinant SENP6 catalytic domain, aminoluciferin luminescence. Sentrin-specific protease 6 (Homo sapiens), Q9GZR1. actives 1.8% (n = 330,000);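 active = inhibition above about 50% at the single tested dose, limit read from the data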
SENP8 block-1: SENP8 protease inhibitors, primary screen, biochemical, luminescence. Sentrin-specific protease 8 (Homo sapiens), Q96LD8. purified SENP8, Z-RLRGG-aminoluciferin cleavage. inhibition, % at 10 µM. actives 1.2% (n = 330,000); in the data active = inhibition above about 50%
SENP1 FRET inh: human SENP1 catalytic domain inhibitors, primary screen, biochemical, FRET, uHTS; inhibition, % at 10 µM; actives 0.21% (n = 360,000); AID 624204, 2012; Sentrin-specific protease 1 (Homo sapiens), Q9P0U3; recombinant SENP1 catalytic domain, CyPet-SUMO1-YPet FRET cleavage;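 active = inhibition at least 30% at 10 µM, raw YFP signal under a set limit, fluorescence ratio 0.5 to 1.5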
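Compound: 10 µM single point, 0.5% DMSO; Test system: hSENP1 catalytic domain, recombinant; Timing: 50 min reaction at room temperature; Technique: FRET, CFP and YFP emission; Control set: no-enzyme wells low, DMSO-plus-enzyme wells high control.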
SENP8 block-2: human SENP8 protease inhibitors, primary screen, biochemical, fluorescence, Nedd8 protein substrate, uHTS. actives 0.64% (n = 360,000). recombinant SENP8. AID 602440, 2012. inhibition, % at 20 µM. Sentrin-specific protease 8 (Homo sapiens), Q96LD8; in the data active = inhibition mostly above about 40%, no sharp cut-off; inactive = mostly below about 27%
UCH37 inh: inhibitors of human UCH37 deubiquitinase, primary screen, biochemical, Ub-AMC cleavage, fluorescence | inhibition, % (concentration not given with the values) | actives 0.33% (n = 330,000) | AID 588478, 2011 | Ubiquitin carboxyl-terminal hydrolase isozyme L5 (Homo sapiens), Q9Y5K5 | purified proteasome/UCH37;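 active = mean inhibition over replicate wells above about 20%, limit read from the data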
Target sequence (Q9Y5K5 whole entry, looked up): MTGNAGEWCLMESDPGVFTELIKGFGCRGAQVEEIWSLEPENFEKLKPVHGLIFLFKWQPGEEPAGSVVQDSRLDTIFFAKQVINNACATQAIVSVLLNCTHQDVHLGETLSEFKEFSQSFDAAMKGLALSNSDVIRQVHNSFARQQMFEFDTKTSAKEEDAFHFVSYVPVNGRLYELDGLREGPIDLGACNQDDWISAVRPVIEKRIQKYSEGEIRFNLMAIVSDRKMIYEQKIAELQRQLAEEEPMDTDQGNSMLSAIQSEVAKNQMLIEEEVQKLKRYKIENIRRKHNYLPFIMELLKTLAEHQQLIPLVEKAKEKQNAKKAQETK
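Test system – human UCH37 enzyme supplied as purified proteasome complex · Incubation – 30 min preincubation with enzyme, 25 min cleavage at room temperature · Detection – AMC fluorescence from Ub-AMC cleavage, excitation 355 nm, emission 460 nm · Benchmarks – no-proteasome wells (full inhibition) and compound-free wells (no inhibition)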
SENP8 confirm: SENP8 protease inhibitors, retest, confirmation, biochemical, luminescence, single concentration | inhibition, % at 12.5 µM | shares compounds with SENP7 inh | actives 40% (n = 6,200) | Recombinant SENP8, Z-RLRGG-aminoluciferin luminescence, 60 min | AID 488912, 2010;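 active = mean inhibition across replicates above about 50%, limit read from the data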
SENP6 conf: SENP6 protease inhibitors, confirmation, biochemical, luminescence, single concentration | actives 58% (n = 6,200) | inhibition, % at 12.5 µM | recombinant SENP6, Z-RLRGG-aminoluciferin luminescence | shares compounds with SENP7 inh
SENP7 conf: SENP7 protease inhibitors, retest, confirmation, biochemical, luminescence, single concentration; shares compounds with SENP7 inh; AID 488917, 2010; recombinant SENP7, Z-RLRGG-aminoluciferin luminescence, 40 min; actives 69% (n = 6,200); inhibition, % at 12.5 µM
Casp3 SENP sel: caspase-3 protease inhibitors, confirmation, selectivity assay for SENP inhibitor project, biochemical, single concentration. shares compounds with SENP7 inh. purified caspase-3, Z-DEVD-aminoluciferin luminescence, 60 min. actives 60% (n = 6,200). inhibition, % at 12.5 µM;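 active = mean inhibition above about 50%, limit read from the data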
Luc interf: counter-screen for SENP inhibitors: luminescence interference. Pre-incubated SENP8/Z-RLRGG-aminoluciferin, luciferase luminescence interference. actives 39% (n = 6,200). shares compounds with SENP7 inh. AID 488919. inhibition, % at 12.5 µM;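 active = mean inhibition above about 50% when retested at one dose, limit read from the data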
Numbers stand for hits; 0 = inactive; - = no result shown. A selection: hits, their analogues and other compounds. The true share with any hit is near 2.6%.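 The calls were made as follows, unless noted: active = mean inhibition above about 50% in the one-dose retest (limit read from the data); inactive = the rest.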

SMILES	SENP7 inh	SENP6 block	SENP8 block-1	SENP1 FRET inh	SENP8 block-2	UCH37 inh	SENP8 confirm	SENP6 conf	SENP7 conf	Casp3 SENP sel	Luc interf
O=C(COC(=O)c1ccc2c(c1)OCO2)NCc1ccc2c(c1)OCO2	0	0	0	0	0	0	-	-	-	-	-
CN1CCN(c2ccc(NC(=O)c3cccc(OCc4ccccc4)c3)cc2)CC1	0	58.7	0	0	0	0	0	0	0	0	0
Cc1ccc(C)c(NC(=O)c2cc(-c3cc(C)ccc3O)n[nH]2)c1	66.4	0	0	0	0	0	0	0	82.0	0	0
CN(C)c1ccc(/C=N/NC(=O)c2nonc2N)cc1[N+](=O)[O-]	55	0	0	0	0	-	0	0	76	75	59
CCOc1cc(C(=O)Nc2cc(C)ccn2)cc(OCC)c1OCC	0	0	0	0	0	0	-	-	-	-	-
Cc1ccsc1C=NNc1nc2ccccc2s1	-	-	-	-	-	0	-	-	-	-	-
CCOC(=O)C1CCN(Cc2ccccn2)CC1	0	0	0	-	-	-	-	-	-	-	-
ON=Cc1cccn1-c1ccc(Br)cc1	-	-	-	-	-	0	-	-	-	-	-
CCCCn1c(NC(=O)c2ccc(Br)o2)c(S(=O)(=O)c2ccccc2)c2nc3ccccc3nc21	0	87	86	0	0	0	0	0	0	0	0
NC(N)=NN=Cc1ccc(OCc2ccc(Cl)cc2)cc1	-	-	-	-	-	0	-	-	-	-	-
COCCCn1c(=C(C#N)C(=O)N2CCOCC2)sc(=Cc2ccccc2OC(F)F)c1=O	-	-	-	-	-	0	-	-	-	-	-
c1ccc(-c2cnc(-c3ccccn3)nn2)cc1	60.3	61.3	0	0	0	0	0	0	82.0	77.3	53.8
CN1C(=O)C(CC(=O)O)S/C1=N\N=C\c1ccc(O)cc1O (stereo not drawn)	0	61	0	0	0	-	0	0	74	80	0
Cc1[nH]n(C(N)=S)c(=O)c1N=Nc1cccc(Cl)c1	71.7	91.2	89.2	0	0	0	0	0	0	0	0
CCn1c(C)nc2cc(C(=O)NNC(=O)c3ccc(C)cc3)ccc21	0	0	0	0	0	0	-	-	-	-	-
CN(C)/C=C(\C#N)C(=O)NN=Cc1ccc(F)cc1	-	-	-	-	-	0	-	-	-	-	-
Cc1ccccc1Nc1nc2ccccc2s1	72	0	68	0	0	0	84	84	95	69	71
COC(=O)c1ccc(NC(=O)c2ccc(NC(=O)c3ccco3)cc2)cc1	0	0	0	0	0	0	-	-	-	-	-
CCCNC(=O)C1CC(=O)N(c2ccc(OCc3ccc(Cl)cc3)cc2)C1 (stereo not drawn)	87.6	84.1	61.0	0	0	0	0	0	0	0	0
CSc1ccccc1C(=O)Nc1ccc2c(c1)CCC2	0	52	0	0	0	0	0	0	77	0	54
O=C(CS(=O)(=O)c1ccccc1)Nc1ncc([N+](=O)[O-])s1	0	0	0	0	0	0	-	-	-	-	-
Cc1c(NC(=S)NN=Cc2ccccc2O)c(=O)n(-c2ccccc2)n1C	-	-	-	-	-	0	-	-	-	-	-
CC(C)(CNC(=O)CON=C1C=C2CCC3C(C(O)C[C@@]4(C)C3CC[C@]4(O)C(=O)CO)[C@@]2(C)CC1)C(O)C(=O)O (stereo partly drawn)	-	-	-	-	-	0	-	-	-	-	-
Cc1ncoc1C(=O)Nc1ncc([N+](=O)[O-])s1	97	95	93	0	0	0	99	100	103	99	98
CSC1=NSC2=NC(=O)/C(=C\c3cccs3)C(=N)N12	-	-	-	0	0	0	-	-	-	-	-
SMILES	SENP7 inh	SENP6 block	SENP8 block-1	SENP1 FRET inh	SENP8 block-2	UCH37 inh	SENP8 confirm	SENP6 conf	SENP7 conf	Casp3 SENP sel	Luc interf
CCOC(=O)c1cc2c(s1)-c1ccccc1CC2	0	0	0	0	0	0	-	-	-	-	-
COc1cc(C=NNC(=O)c2cc(-c3c(C)nn(-c4ccccc4)c3C)n[nH]2)ccc1O	-	-	-	-	-	0	-	-	-	-	-
CCc1ccc2nc3sc(C(=O)O)cc3cc2c1	0	50	0	0	0	0	58	53	82	76	67
COc1ccc(/C=N/NC(=O)c2ccc[nH]2)cc1	88	79	77	0	0	-	75	74	95	92	84
Fc1ccc(NN=Cc2ccc(N3CCOCC3)cc2)c(F)c1	-	-	-	-	-	0	-	-	-	-	-
CC(C)CC(=O)Nc1ccccc1N1CCCC1	0	0	0	0	0	0	-	-	-	-	-
O=C(Nc1ccc(OC(F)F)c(Cl)c1)c1ccccn1	85	85	79	0	0	0	74	75	95	68	0
Cc1[nH]n(C(N)=S)c(=O)c1N=Nc1ccc([N+](=O)[O-])cc1Cl	69.9	93.7	94.6	0	0	0	81.0	95.2	98.5	79.3	0
Nc1nonc1-n1nnc(C(=O)NN=Cc2cccnc2)c1CSc1ccc(Cl)cc1	-	-	-	-	-	0	-	-	-	-	-
O=C(CNc1cccc2ccccc12)N/N=C/c1cccc(Oc2ccccc2)c1	0	67	51	0	0	-	0	0	0	0	0
Cc1cc(C)n(Cc2cccc(C(=O)NN=Cc3cccnc3)c2)n1	-	-	-	-	-	0	-	-	-	-	-
Cc1cc2ccccn2c1C(=O)c1ccc(Cl)cc1	0	0	0	0	0	0	-	-	-	-	-
O=C(NN=Cc1cc([N+](=O)[O-])ccc1O)C1CCCCC1	-	-	-	-	-	0	-	-	-	-	-
CC(=O)NN=C(C)CC(=O)Nc1cccc2c1CCCC2	-	-	-	-	-	0	-	-	-	-	-
Cc1ccc(S(=O)(=O)Oc2ccccc2/C=N/NC(N)=S)cc1	70	0	0	0	0	-	0	0	0	0	0
COc1ccc(-c2cn3ccc4ccccc4c3n2)cc1	92	92	83	0	0	0	0	86	100	87	0
NC(=O)c1ccccc1NC(=O)Nc1cccc(Cl)c1	92	61	82	0	0	0	86	87	99	82	89
O=C(NN=Cc1ccccc1[N+](=O)[O-])c1ccc2c(c1)OCCO2	-	-	-	-	-	0	-	-	-	-	-
O=[N+]([O-])c1ccc(NN=Cc2sc(N3CCOCC3)nc2-c2ccccc2)c(S(=O)(=O)Nc2ccc(Cl)cc2)c1	-	-	-	-	-	0	-	-	-	-	-
